A selection: hits, their analogues and other compounds. The true share with any hit is near 4%.
Mdm2 ligase inh = inhibitors of human Mdm2 E3 ubiquitin ligase | Q00987 | cell-based MDM2 ubiquitination luciferase reporter, 2 h; 0 = plate control, 100 = twice control, blank-subtracted | signal enhancement, % at 5 µM | 0.11% of 210,000 active | AID 1230;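 active = signal enhancement of 30% or more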;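 also: luminescence tracks abundance of the self-degrading MDM2-luciferase fusion protein; higher signal means inhibition of MDM2 E3 ligase activity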
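Assay system: mammalian cells stably expressing self-ubiquitinating, self-degrading MDM2 E3–luciferase fusion. Quantity: 2000 cells in each well. Medium: DMEM culture medium. Compound dosing: single-point 5 µM. Timing: cell settling 4 h, compound treatment 2 h, both 37 °C. Technique: luciferase luminescence. Read-out basis: percent signal gain over controls, blank-subtracted. Benchmarks: plate controls and plate blanks.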
CHOP inhibitor = CHOP inhibition in unfolded protein response. inhibition, % at 10 µM. 3.8% of 220,000 active. CHO-K1 CHOP-promoter luciferase, tunicamycin-induced, 15-18 h;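 active = compounds that reduced the stress-induced luciferase reporter signal by more than about 70% of percent inhibition, limit read from the data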;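 also: 0% = tunicamycin plus vehicle and 100% = wells without tunicamycin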
Hsp70 activator = transcriptional activators of Hsp70. activation, % at 10 µM. HeLa Hsp70 promoter luciferase reporter, luminescence; scaled: vehicle 0, proteasome-inhibitor control 100%. 0.04% of 200,000 active;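 active = activation above the mean across all tested compounds plus 3 SD, cutoff set per campaign, cut at about 5.5% in these data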;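 also: 100% = MG132 at 30 µM as the positive control and 0% = DMSO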
S1P3 antag = S1P3 (human) receptor antagonism. 0.27% of 170,000 active. inhibition, % at 4.98 µM. CHO S1P3 NFAT-BLA reporter, FRET fluorescence, antagonist mode;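 active = inhibition above the plate cutoff, the mean inhibition of test wells on that plate plus 3 SD, cut at about 28% in these data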;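 also: cells challenged with S1P at its EC80 of 0.8 µM; blue over green emission ratio from cleaved BLA substrate after 4 h stimulation; 0% = S1P-stimulated wells and 100% = unstimulated DMSO-only wells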
Target sequence (Q99500 whole entry, looked up): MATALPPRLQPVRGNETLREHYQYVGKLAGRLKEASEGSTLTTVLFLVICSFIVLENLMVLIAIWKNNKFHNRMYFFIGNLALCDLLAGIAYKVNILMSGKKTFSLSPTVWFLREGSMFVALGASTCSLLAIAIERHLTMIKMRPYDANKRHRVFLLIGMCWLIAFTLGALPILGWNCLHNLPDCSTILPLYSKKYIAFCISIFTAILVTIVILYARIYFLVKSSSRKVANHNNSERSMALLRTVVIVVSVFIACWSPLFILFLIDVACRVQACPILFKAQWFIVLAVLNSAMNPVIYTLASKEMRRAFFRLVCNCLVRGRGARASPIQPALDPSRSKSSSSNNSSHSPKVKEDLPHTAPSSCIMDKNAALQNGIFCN
Numbers without * were called inactive; / = no result shown.

SMILES | Mdm2 ligase inh | CHOP inhibitor | Hsp70 activator | S1P3 antag
COc1cc(C(=O)NCCc2ccc(S(=O)(=O)N3CCCC3)cc2)cc(OC)c1OC | -2.6 | -6.7 | -0.1 | -4.0
O=c1c2nncn2c2cc(C(F)(F)F)ccc2n1CCNc1ncc(C(F)(F)F)cc1Cl | / | 84.9* | / | -7.9
CCOC(=O)C1CCN(S(=O)(=O)c2ccc(Br)c(OCC)c2)CC1 | 0.7 | 87.6* | -0.2 | -20.6
c1ccc(-c2nnc(-c3ccccc3)c(-c3c[nH]c4ccccc34)n2)cc1 | -85.4 | 58.1 | -0.1 | /
C=CCNC(=S)N(C1CCCCC1)C1CCCCC1 | -15.0 | -20.1 | 0.2 | -6.1
O=C(c1ccccc1F)N1CCN(c2ccccc2)CC1 | -11.2 | -6.5 | -0.3 | -16.9
Cc1nn(Cc2ccc([N+](=O)[O-])cc2)c(=O)n1-c1ccccc1 | -6.9 | -20.1 | -0.3 | /
O=C(C#Cc1ccccc1)c1ccc([N+](=O)[O-])cc1 | 1.0 | 110.8* | -0.3 | /
COc1ccc(-c2ccccc2)cc1NCc1ccc(OC)c(OC)c1 | -10.7 | 10.4 | -0.1 | -12.9
Fc1ccccc1CSc1nnc(-c2cnccn2)n1Cc1ccco1 | -2.6 | 23.0 | -0.2 | -1.7
CCOc1ccc(C(=O)OCC(=O)Nc2cc(C)on2)cc1OCC | 1.6 | 27.4 | 0.0 | /
Cc1ccc2cc(CN(Cc3ccc(F)cc3)Cc3nnnn3C3CCCC3)c(=O)[nH]c2c1 | -11.3 | 83.8* | -0.4 | 5.6
O=C1CC(c2ccccc2F)c2cc3c(cc2N1)CCC3 (configuration not stated) | 9.6 | 61.7 | 0.0 | /
O=C(/C=C/c1ccc(O)cc1)c1ccc(O)cc1O | / | -17.8 | 0.3 | -0.7
C/C(=N\NC(=O)COc1ccc(C(C)(C)C)cc1)c1ccccc1 | -15.2 | 81.1* | 0.2 | -22.3
Cc1c(NC(=S)SCc2ccccc2)c(=O)n(-c2ccccc2)n1C | 2.9 | 20.6 | -0.2 | -11.5
CCOC(=O)C1CCN(S(=O)(=O)c2ccc(OC)c(OC)c2)CC1 | -15.1 | 17.8 | -0.4 | /
O=S1(=O)CCN2N=C(C34CC5CC(CC(C5)C3)C4)SC2=N1 | -8.3 | -12.1 | -0.1 | -10.4
O=C(N/N=C/c1cc(Br)cc(Br)c1O)c1cccc(N2CCCC2=O)c1 | 0.0 | 65.2 | -0.3 | 7.6
CCOC(=O)N1CCN(S(=O)(=O)c2cc(OCC(=O)NC3CCCCC3)c(C)cc2Cl)CC1 | 0.2 | 74.8* | -0.4 | /
CC(C)CC(=O)NC(=S)Nc1ccc(NC(=O)c2cccs2)cc1 | -16.1 | 69.8 | -0.2 | /
Cc1c(Cl)sn(-c2ccc(Cl)cc2)c1=O | -14.2 | 95.1* | 0.9 | -5.2
COc1ccc(-c2nc(-c3cccc([N+](=O)[O-])c3O)cc(=O)o2)cc1OC | -9.8 | -14.9 | -0.3 | -13.2
O=C(Nc1ccc(Cl)c([N+](=O)[O-])c1)C(Sc1ccccc1)c1ccccc1 (configuration not stated) | 6.6 | 83.5* | -0.3 | 6.4
O=C(CSc1nnc(COc2ccccc2Cl)o1)NC(=O)NC1CCCC1 | 0.1 | 79.4* | -0.3 | 16.4
SMILES | Mdm2 ligase inh | CHOP inhibitor | Hsp70 activator | S1P3 antag
COC(=O)c1c(NC(=O)C(Cl)Cl)sc2c1C(C(=O)OC)CC2 (configuration not stated) | -4.8 | 79.7* | / | -8.4
CCC(C)(C)NC(=O)c1cc([N+](=O)[O-])ccc1N1CCOCC1 | / | 9.2 | -0.3 | -28.4
Cn1c(=O)c2ncn(CC(=O)Nc3cccc(-c4nc5ccccc5s4)c3)c2n(C)c1=O | -0.5 | 81.6* | 0.4 | /
O=C(NC(c1ccc(Cl)cc1)c1c(O)ccc2ccccc12)c1ccccc1 (configuration not stated) | -13.6 | 84.9* | -0.4 | 8.1
CCCC(=O)n1nc(-c2ccc(Cl)cc2)nc1SC | -9.3 | 78.0* | 0.0 | -2.2
CCOc1ccccc1NC(=O)C(CC(C)C)NC(=O)C1CCC(C)CC1 (configuration not stated) | -12.6 | 59.2 | -0.1 | /
C=CCSc1nc(C)c2cc(C)cc(C)c2n1 | -5.7 | 95.9* | 0.0 | /
CCOC(=O)C1CCN(S(=O)(=O)c2ccc3[nH]c(=O)oc3c2)CC1 | -10.2 | 77.7* | -0.1 | -5.5
COc1ccc(/C=C(/C(=O)Nc2ccccc2C(=O)NC(C)C)c2ccccc2)cc1 | -20.9 | 74.0* | -0.3 | /
CCN1C(=O)C(CC(=O)Nc2ccc(F)cc2)N(CCCN2CCN(c3ccc(F)cc3)CC2)C1=S (configuration not stated) | -4.3 | 95.4* | -0.5 | -0.1
O=C(Nc1ccccc1N1CCCCC1)c1cccs1 | -17.7 | 86.0* | -0.2 | -0.6
O=C(NC1CCCCC1)C(c1cccs1)N(C(=O)Cc1c[nH]c2ccccc12)c1ccc(F)cc1 (configuration not stated) | -13.6 | 91.0* | -0.1 | /
COCCCNc1nc2ccccc2nc1NS(=O)(=O)c1ccccc1 | -61.1 | -10.2 | 0.6 | -11.7
CCc1cccc2c(C(=O)COC(=O)c3ccc([N+](=O)[O-])s3)c[nH]c12 | 7.1 | 73.3* | -0.3 | -7.4
O=C(Cn1cnc2ccccc2c1=O)N/N=C/c1ccc(Br)cc1 | -6.0 | -2.4 | / | -10.2
Cc1ccccc1OCCC(=O)Nc1ccc(Cl)cc1F | 3.7 | 11.4 | -0.2 | 4.2
C/C(=N\NC(=O)CNc1cccc(Cl)c1C)c1cccs1 | -11.8 | 92.4* | -0.2 | -21.3
Cc1ccc(-c2[nH]nc(N)c2N=Nc2ccccc2C)cc1 | -4.2 | 59.8 | 0.3 | /
O=C(CCCN1C(=O)/C(=C/c2cccs2)SC1=S)Nc1cccnc1 | -12.1 | 38.5 | 0.0 | 15.5
COc1cc([N+](=O)[O-])ccc1NC(=S)Nc1cc(C(=O)OC(C)C)cc(C(=O)OC(C)C)c1 | -9.7 | 84.7* | -0.5 | 5.7
COc1ccc(-c2cc(C(F)(F)F)nc(SCC(=O)Nc3cc(C)on3)n2)cc1 | -12.8 | 27.7 | -0.1 | -8.1
C/C(=N\OC(=O)Nc1ccccc1)c1cnn(-c2cc(C(F)(F)F)cc(C)n2)c1C | -13.2 | 6.8 | / | 0.0
CCOC(=O)Cc1cnc(N)s1 | -0.9 | -14.1 | -0.4 | -8.9
O=C(O)c1sc2cc(C(F)(F)F)cnc2c1-c1cccs1 | -4.9 | 9.5 | -0.2 | 4.7
CC(=O)N1CCN(c2ccc(NC(=S)NC(=O)COc3ccc(C(C)(C)C)cc3)cc2)CC1 | -15.6 | 76.3* | -0.4 | 13.4
SMILES | Mdm2 ligase inh | CHOP inhibitor | Hsp70 activator | S1P3 antag
COc1ccc(-c2noc(Cc3ccccc3OC)n2)cc1 | -5.7 | 92.3* | 0.1 | 12.3
O=C1C2C3C=CC(CNS(=O)(=O)c4ccccc4)(O3)C2C(=O)N1c1ccc(Cl)cc1 (configuration not stated) | -0.5 | 35.1 | -0.1 | 11.0
COc1ccc(-c2nnc(SCC(=O)c3[nH]c(C)c(C(C)=O)c3C)o2)cc1 | -10.9 | 34.1 | -0.4 | 26.6
COn1c(-c2ccc(Cl)cc2)nc2ccc(Cl)cc21 | -13.5 | 74.1* | -0.4 | /
CCC1(C)N=C(N)Nc2nc3cc(C)c(C)cc3n21 (configuration not stated) | -8.0 | 17.9 | / | 0.4
O=C(Oc1c(Cl)cc(Cl)c2cccnc12)c1cccc([N+](=O)[O-])c1 | -10.4 | 96.8* | -0.5 | 0.5
C=CCn1c(-c2ccc(S(=O)(=O)N3CCOCC3)cc2)csc1=Nc1ccccc1 | 8.3 | 71.6* | -0.2 | /
CCCN(CC(=O)Nc1cc(Cl)cc(Cl)c1)CC(=O)Nc1ccc(F)c(F)c1F | -5.2 | 76.0* | -0.2 | 5.6
O=c1[nH]c(NNC(=S)NCc2ccccc2)nc2c1C1(CCCCC1)Cc1ccccc1-2 | / | 87.1* | -0.3 | -7.5

Compound activity (PubChem)
